From ChEMBL document CHEMBL1121917, “Structure--activity relationships in a broad-spectrum anthelmintic series. Acid chloride phenylhydrazones. 1. Aryl substitutions and chloride variations” (1981)

Experiments:
[1] = species: Mus musculus; experiment: Percent clearance of Syphacaia obvelata from mouse after oral treatment of 0.47 mg/mouse/day; assay type: functional
Method in brief: (§1)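 Mice naturally carrying Syphacia obvelata were experimentally infected with Nematospiroides dubius and Hymenolepis nana, then grouped after a 2-week prepatency. Finely ground compound was suspended in aqueous 0.10% carboxymethylcellulose, 0.04% polysorbate 80 and 0.0042% polyparaben, and 0.1 mL was given orally by cannula once daily for 4 days to five mice. Necropsy followed 2 days later, scoring presence or absence of each parasite. Control clearance was subtracted from the treated clearance.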

[2] = species: Mus musculus; experiment: Percent clearance of Nematospiroides dubius from mouse after oral treatment of 0.47 mg/mouse/day; assay type: functional; method in brief: as §1
[3] = species: Mus musculus; experiment: Percent clearance of Nematospiroides dubius from mouse after oral treatment of 1.87 mg/mouse/day; assay type: functional; method in brief: as §1
[4] = species: Mus musculus; experiment: Percent clearance of Syphacaia obvelata from mouse after oral treatment of 1.87 mg/mouse/day; assay type: functional; method in brief: as §1
[5] = system: Ovis aries; experiment: Percent reduction in Haemonchus eggs per gram, after treatment of 150 mg/kg dose of compound perorally; Toxic; conditions: Egg
[6] = species: Mus musculus; experiment: Percent clearance of Nematospiroides dubius from mouse after oral treatment of 7.5 mg/mouse/day; assay type: functional; method in brief: as §1
[7] = species: Mus musculus; experiment: Percent clearance of Hymenolepis nana from mouse after oral treatment of 7.5 mg/mouse/day; assay type: functional; method in brief: as §1
[8] = species: Canis familiaris; experiment: percent reduction in Uncinaria eggs per gram, after oral treatment of 50 mg/dog dose of compound in a single treatment; assay type: functional, Canis lupus familiaris, Egg
Method in brief: (§2)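 Dogs naturally infected with Toxascaris leonina were experimentally infected with mixed Ancylostoma caninum and Uncinaria stenocephala larvae. Finely ground compound was given orally in gelatin capsules. Three egg count determinations were made before and three after treatment in each experiment.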

[9] = system: Ovis aries; experiment: Percent reduction in Haemonchus eggs per gram, after treatment with 100 mg/kg dose of compound perorally in sheep; assay type: functional, Egg; conditions: route oral
Method in brief: (§3)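 Naturally parasitized lambs received compound orally, either as the aqueous suspension by stomach tube or as finely ground powder in gelatin capsules by balling gun. Activity was judged by the clinical test method, as a significant decrease in posttreatment helminth egg counts.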

[10] = species: Canis familiaris; experiment: percent reduction in Toxascaris eggs per gram, after oral treatment of 50 mg/dog dose of compound in a single treatment; assay type: functional, Canis lupus familiaris, Egg; method in brief: as §2
[11] = system: Ovis aries; experiment: Percent reduction in Trichostrongylus eggs per gram, after treatment with 100 mg/kg dose of compound perorally in sheep; assay type: functional, Egg; conditions: route oral
Method in brief: (§4)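 Naturally parasitized lambs, dosed orally either with a suspension by stomach tube or with finely ground compound in gelatin capsules by balling gun. Activity was scored by the clinical test method, meaning a significant fall in helminth egg counts after treatment.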

[12] = system: Ovis aries; experiment: Percent reduction in Strongyloides eggs per gram, after treatment with 100 mg/kg dose of compound perorally in sheep; assay type: functional, Egg; conditions: route oral; method in brief: as §4
[13] = system: Ovis aries; experiment: Percent reduction in Trichuris eggs per gram, after treatment with 100 mg/kg dose of compound perorally in sheep; assay type: functional, Egg; conditions: route oral; method in brief: as §4
[14] = system: Ovis aries; experiment: Percent reduction in Ostertagia eggs per gram, after treatment with 100 mg/kg dose of compound perorally in sheep; assay type: functional, Egg; conditions: route oral
Method in brief: (§5)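 Naturally parasitized lambs were dosed orally at the stated mg/kg. Dosing was either as a suspension of finely ground compound by stomach tube, or as ground compound weighed into gelatin capsules and given by balling gun. Activity was scored by the clinical test method: the decrease in posttreatment helminth eggs per gram.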

[15] = system: Ovis aries; experiment: Percent reduction in Oesophagostomum eggs per gram, after treatment with 100 mg/kg dose of compound perorally in sheep; assay type: functional, Egg; conditions: route oral; method in brief: as §5
[16] = species: Mus musculus; experiment: Percent clearance of Nematospiroides dubius from mouse after oral treatment of 0.32 mg/mouse/day; assay type: functional; method in brief: as §1
[17] = species: Mus musculus; experiment: Percent clearance of Syphacaia obvelata from mouse after oral treatment of 0.32 mg/mouse/day; assay type: functional; method in brief: as §1
[18] = system: Ovis aries; experiment: Percent reduction in Ostertagia eggs per gram, after oral treatment of 100 mg/kg dose of compound perorally in sheep; assay type: functional, Egg; method in brief: as §5
[19] = system: Ovis aries; experiment: Percent reduction in Trichuris eggs per gram, after oral treatment of 100 mg/kg dose of compound perorally in sheep; assay type: functional, Egg
[20] = system: Ovis aries; experiment: Percent reduction in Strongyloides eggs per gram, after oral treatment of 100 mg/kg dose of compound perorally in sheep; assay type: functional, Egg; method in brief: as §4
[21] = system: Ovis aries; experiment: Percent reduction in Trichostrongylus eggs per gram, after oral treatment of 100 mg/kg dose of compound perorally in sheep; assay type: functional, Egg; method in brief: as §4
[22] = system: Ovis aries; experiment: Percent reduction in Nematodirus eggs per gram, after oral treatment of 100 mg/kg dose of compound perorally in sheep; assay type: functional, Egg; method in brief: as §5
[23] = system: Ovis aries; experiment: Percent reduction in Oesophagostomum eggs per gram, after oral treatment of 100 mg/kg dose of compound perorally in sheep; assay type: functional, Egg; method in brief: as §5
[24] = system: Ovis aries; experiment: Percent reduction in Haemonchus eggs per gram, after oral treatment of 100 mg/kg dose of compound perorally in sheep; assay type: functional, Egg; method in brief: as §3
[25] = species: Mus musculus; experiment: Percent clearance of Syphacaia obvelata from mouse after oral treatment of 3.75 mg/mouse/day; assay type: functional; method in brief: as §1
[26] = species: Mus musculus; experiment: Percent clearance of Nematospiroides dubius from mouse after oral treatment of 3.75 mg/mouse/day; assay type: functional; method in brief: as §1
[27] = species: Canis familiaris; experiment: Percent reduction in Toxascaris eggs per gram, after oral treatment of 100 mg/dog dose of compound in a single treatment; assay type: functional, Canis lupus familiaris, Egg; method in brief: as §2
[28] = system: Ovis aries; experiment: Percent reduction in Cooperia eggs per gram, after treatment with 100 mg/kg dose of compound perorally in sheep; assay type: functional, Egg; conditions: route oral; method in brief: as §3
[29] = species: Canis familiaris; experiment: Percent reduction in Uncinaria eggs per gram, after oral treatment of 100 mg/dog dose of compound in a single treatment; assay type: functional, Canis lupus familiaris, Egg; method in brief: as §2
[30] = species: Canis familiaris; experiment: Percent reduction in Ancylostoma eggs per gram, after oral treatment of 100 mg/dog dose of compound in a single treatment; assay type: functional, Canis lupus familiaris, Egg
Method in brief: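 Dogs naturally infected with Toxascaris leonina were experimentally infected with mixed Ancylostoma caninum and Uncinaria stenocephala larvae. Finely ground compound was given orally in gelatin capsules. Fecal egg counts were taken three times before and three times after treatment, and activity was taken as the fall in egg counts.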

[31] = species: Canis familiaris; experiment: Percent reduction in Uncinaria eggs per gram, after oral treatment of 200 mg/dog dose of compound in a single treatment; assay type: functional, Canis lupus familiaris, Egg; method in brief: as §2
[32] = species: Mus musculus; experiment: Percent clearance of Syphacaia obvelata from mouse after oral treatment of 7.5 mg/mouse/day; assay type: functional; method in brief: as §1
[33] = system: Ovis aries; experiment: Percent reduction in Haemonchus eggs per gram, after treatment of 100 mg/kg dose of compound perorally in sheep; Toxic; assay type: functional, organism-based; set-up: dose 100 mg/kg; conditions: Egg; method in brief: as §3
[34] = species: Canis familiaris; experiment: percent reduction in Ancylostoma eggs per gram, after oral treatment of 100 mg/dog dose of compound in a single treatment; assay type: functional, Canis lupus familiaris, Egg; method in brief: as §2

SMILES: CC(C)c1ccc(/C(Cl)=N/Nc2ccccc2)cc1
- Parasite_Clearance [1]: 0%
- Parasite_Clearance [2]: 0%

SMILES: Cl/C(=N\Nc1ccccc1)c1cccc(Cl)c1
- Parasite_Clearance [3]: 100%
- Parasite_Clearance [4]: 100%
- Reduction [5]: Toxic

SMILES: Cl/C(=N\Nc1c(Cl)cc(Cl)cc1Cl)c1ccc(Cl)c(Cl)c1
- Parasite_Clearance [6]: 0%
- Parasite_Clearance [7]: 0%

SMILES: Cl/C(=N\Nc1cc(Cl)cc(Cl)c1)c1ccccc1
- Reduction [8]: 57%
- Reduction [9]: 97%
- Reduction [10]: 40%
- Reduction [11]: 100%
- Reduction [12]: 45%
- Reduction [13]: 100%
- Reduction [14]: 100%
- Reduction [15]: 0%

SMILES: Cl/C(=N\Nc1ccccc1)c1ccccc1Cl
- Parasite_Clearance [3]: 40%
- Parasite_Clearance [4]: 20%

SMILES: Cl/C(=N\Nc1ccc(Br)cc1Br)c1ccccc1
- Parasite_Clearance [16]: 0%
- Parasite_Clearance [17]: 0%

SMILES: Cl/C(=N\Nc1ccccc1)c1ccc(Cl)cc1
- Reduction [18]: 100%
- Reduction [19]: 0%
- Reduction [20]: 100%
- Reduction [21]: 99%
- Reduction [22]: 100%
- Reduction [23]: 100%
- Reduction [24]: 100%

SMILES: Cl/C(=N\Nc1c(Cl)cc(Cl)cc1Cl)c1ccc(Br)cc1
- Parasite_Clearance [25]: 40%
- Parasite_Clearance [26]: 0%

SMILES: Cc1ccccc1/C(Cl)=N/Nc1c(Cl)cc(Cl)cc1Cl
- Reduction [9]: 85%
- Reduction [27]: 100%
- Reduction [28]: 33%
- Reduction [29]: 20%
- Reduction [11]: 14%
- Reduction [12]: 85%
- Reduction [13]: 0%
- Reduction [30]: 0%
- Reduction [14]: 67%
- Reduction [15]: 11%

SMILES: Cl/C(=N\Nc1ccccc1)c1ccc(Cl)c(Cl)c1
- Parasite_Clearance [6]: 100%

SMILES: Cc1cc(/C(Cl)=N/Nc2ccccc2)ccc1[N+](=O)[O-]
- Parasite_Clearance [25]: 100%
- Reduction [29]: 0%
- Reduction [31]: 55%
- Parasite_Clearance [26]: 80%

SMILES: Cc1ccccc1N/N=C(\Cl)c1ccccc1
- Parasite_Clearance [1]: 0%
- Parasite_Clearance [2]: 100%

SMILES: Cl/C(=N\Nc1c(Cl)cc(Cl)cc1Cl)c1cccc(Cl)c1
- Parasite_Clearance [6]: 50%
- Parasite_Clearance [32]: 100%

SMILES: Cc1cc(Cl)ccc1N/N=C(\Cl)c1ccccc1
- Parasite_Clearance [6]: 0%
- Parasite_Clearance [32]: 0%

SMILES: Cl/C(=N\Nc1ccc(Cl)c(Cl)c1)c1ccccc1
- Reduction [27]: 0%
- Reduction [33]: Toxic
- Reduction [29]: 0%
- Reduction [34]: 0%

SMILES: Cl/C(=N\Nc1c(Cl)cc(Cl)cc1Cl)c1c(Cl)cccc1Cl
- Parasite_Clearance [6]: 0%
- Parasite_Clearance [7]: 0%

SMILES: Cl/C(=N\Nc1ccc(Cl)cc1)c1ccccc1
- Parasite_Clearance [1]: 80%
- Parasite_Clearance [2]: 100%

SMILES: O=[N+]([O-])c1ccc(/C(Cl)=N/Nc2ccccc2)c(Cl)c1
- Parasite_Clearance [6]: 0%
- Parasite_Clearance [32]: 0%

SMILES: Cl/C(=N\Nc1cc(Cl)c(Cl)cc1Cl)c1ccccc1
- Parasite_Clearance [25]: 33%
- Parasite_Clearance [26]: 0%

SMILES: Cl/C(=N\Nc1ccccc1)c1ccc(Cl)cc1Cl
- Parasite_Clearance [1]: 0%
- Parasite_Clearance [2]: 0%
